# Bioassay records: PubChem BioAssay, several laboratories
# Compounds with a hit are over-represented: about 1.9% of the library has one in this group of screens.
# Rtt109 Vps75: C. albicans Rtt109 histone acetyltransferase inhibition; purified Rtt109/Vps75, ThioGlo CoA-SH fluorescence, 4 h; inhibition, % at 34.9 µM; actives 0.16% (n = 330,000); AID 540336;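 active means inhibition of at least 50% in every replicate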
# ARFGAP1 inh: rat ARFGAP1 inhibition | Q62848 | Arfgap1-stimulated ARF1 GTP hydrolysis, GDP FP detection | inhibition, % at 16.5 µM | actives 0.26% (n = 360,000);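 active means inhibition above a per-plate limit, mean inhibition of low control wells plus 3 SD, cut at about 25% in these data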;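 further: 0% = DMSO wells with enzyme and 100% = wells lacking Arfgap1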
# Target sequence (Q62848 1-136 limits assumed): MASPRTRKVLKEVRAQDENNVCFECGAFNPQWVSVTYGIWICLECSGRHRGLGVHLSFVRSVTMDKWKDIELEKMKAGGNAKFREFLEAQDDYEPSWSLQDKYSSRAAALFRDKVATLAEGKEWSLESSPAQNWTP
#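 Assay system: purified rat His6-Arfgap1 residues 1-136 (GAP domain); Reagent: human Δ17 ARF1 bound to GTP; Dosing: 16.5 µM single point, 1.26% DMSO; Times: GTP hydrolysis reaction 2 h at 25 °C; Signal: FP, GDP Alexa 633 tracer displaced from anti-GDP antibody, 620/688 nm; Measure: % inhibition from polarization.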
# FGF22 binding-1: binders of recombinant human FGF22 by thermal shift | Q9HCT0 | SYPRO orange fluorescence; percent of sucrose octasulfate shift, DMSO zero | activity (Tm shift, normalised), % at 9.99 µM | actives 1.5% (n = 340,000) | AID 651658;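 active means mean Tm shift, scaled 0 neutral to 100 positive control, at about 1.3% or above, every replicate too, limit read from the data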
# Target sequence (Q9HCT0 whole entry, looked up): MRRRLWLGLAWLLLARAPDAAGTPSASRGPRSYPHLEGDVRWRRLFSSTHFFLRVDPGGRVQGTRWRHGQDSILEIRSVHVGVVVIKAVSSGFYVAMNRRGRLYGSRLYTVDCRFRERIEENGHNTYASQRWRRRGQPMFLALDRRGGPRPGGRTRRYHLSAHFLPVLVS
# ASAP1 GAP inh: inhibitors of human ASAP1 ArfGAP activity; ASAP1-stimulated ARF1 GTP hydrolysis, GDP FP detection; actives 0.19% (n = 360,000); inhibition, % at 16.5 µM; AID 624377; in the data active means inhibition above about 25%;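 further: 0% = vehicle with enzyme and substrate and 100% = no enzyme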
# Target sequence (Q9ULH1 325-724 limits assumed): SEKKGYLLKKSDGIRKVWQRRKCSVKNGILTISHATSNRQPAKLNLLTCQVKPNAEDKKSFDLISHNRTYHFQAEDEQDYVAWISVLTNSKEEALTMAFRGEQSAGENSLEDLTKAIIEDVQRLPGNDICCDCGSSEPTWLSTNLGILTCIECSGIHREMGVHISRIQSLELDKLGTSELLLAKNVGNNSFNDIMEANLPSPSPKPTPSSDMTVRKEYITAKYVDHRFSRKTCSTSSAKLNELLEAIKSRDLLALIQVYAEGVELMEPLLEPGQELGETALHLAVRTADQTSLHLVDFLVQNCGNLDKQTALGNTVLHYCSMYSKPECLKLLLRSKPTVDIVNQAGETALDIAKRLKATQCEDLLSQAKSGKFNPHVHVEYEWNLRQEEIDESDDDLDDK
# Efflux pump inh: blocks antifungal efflux pumps in multiplex yeast assay. actives 0.44% (n = 330,000). inhibition, % at 10 µM. S. cerevisiae Candida pump triplex, Nile Red efflux;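 active means plate passing quality check with inhibition over a set limit, or well fluorescence over plate mean plus 4 SD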;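 further: Nile Red retained in pooled yeast measured as flow cytometry median fluorescence; 0% = buffer negative control and 100% = Enniatin B positive control; higher means more Nile Red kept so more efflux inhibition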
# FGF22 binding-2: binders of human FGF22 by thermal shift | shares compounds with FGF22 binding-1 | recombinant FGF22 thermal shift, SYPRO orange fluorescence | thermal shift activity, °C (ΔTm) at 38 µM | actives 2% (n = 1,000) | AID 720646;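 active means fitted rise in melting shift crosses a set limit at or below the top valid dose tested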
# SYPRO no-protein: counter-screen for FGF22 binders: compound-only thermal shift, no protein. shares compounds with FGF22 binding-1. compound-only SYPRO orange thermal shift counter-screen. AC50, µM (doses to about 38 µM). actives 2% (n = 1,000). AID 743019;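 active means rising signal whose fitted curve reaches the 0.54 level within the top valid dose, showing a melting point, actives reach about 13 µM in these data; inactive means the rest, including activity in the opposite direction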; further: value is where the raw curve crosses a fixed level and not half-maximal
# Starred values were filed as active, the others as inactive; i = inactive; · = no result given; ! = repeats disagree; [ ] = dose if it differs, or a comment.
SMILES,Rtt109 Vps75,ARFGAP1 inh,FGF22 binding-1,ASAP1 GAP inh,Efflux pump inh,FGF22 binding-2,SYPRO no-protein
CCC(C)NS(=O)(=O)c1ccc(S(=O)(=O)N2CC=C(c3ccc(F)cc3)CC2)cc1 (stereo unspecified),4.8,-2.9,13.6*,13.9,-0.2,0.134,i
Cc1cc(C)cc(NS(=O)(=O)c2cc3[nH]c(=O)c(=O)[nH]c3cc2C)c1,0.6,-5.6,1.7*,-2.7,-0.5,0.031,i
C=CCN1C(=O)C(CC(=O)Nc2ccc(OCC)cc2)N(Cc2ccccn2)C1=S (stereo unspecified),0.9,-4.3,1.1,-0.3,0.0,·,·
Cc1ccccc1NC(=O)COC(=O)CCc1c[nH]c2ccccc12,4.9,-8.3,0.0,0.1,0.1,·,·
CCN(CC)c1ccc(/C=N/NC(=O)c2c[nH]c3ccccc23)cc1,-2.8,1.1,1.8*,10.2,-0.1,-0.099,i
COc1cccc(-c2ccc3c(c2)O[C@H](CN(C)C(C)=O)[C@H](C)CN([C@@H](C)CO)S3(=O)=O)c1,·,·,0.1,·,·,·,·
Cc1cc(=O)oc(C)c1C(=O)NCCCN1C(C)CCCC1C (stereo unspecified),-4.5,-4.3,·,-7.2,-0.4,·,·
COc1nsnc1NS(=O)(=O)c1ccc(NC(=S)NC(=O)c2cccnc2)cc1,2.1,-6.8,1.6*,-9.7,0.0,-0.021,i
C/C(=N\NC(=O)CNC(=O)c1ccncc1)c1ccc(C)cc1,5.1,3.5,1.6*,-9.7,0.0,0.043,i
CCC(=O)N1CCCCN2[C@H](CO)[C@@H](c3ccc(C#Cc4ccccc4F)cc3)[C@H]2C1,·,·,1.5*,·,·,0.044[42 µM],i
COc1ccc(N2C(=O)C(CC(=O)Nc3ccccc3)N(Cc3ccccn3)C2=S)cc1 (stereo unspecified),0.5,-2.6,1.7*,-1.7,0.1,-0.015,i
O=C(N[C@H]1CC[C@@H](CCNS(=O)(=O)c2ccc(F)cc2)O[C@H]1CO)c1ccccn1,·,·,1.4*,·,·,0.003[42 µM],i
O=C(O/N=C1\CCCc2ccccc21)C1CC1,1.1,-5.1,2.7*,16.8,0.0,0.067,i
COc1ccc(NC(=O)NNC(=O)COc2ccc(Cl)cc2C)cc1OC,2.4,-5.0,-0.1,-5.3,-0.2,·,·
COc1c(C)cc(Br)cc1C(=O)Nc1ccc(C)cc1[N+](=O)[O-],0.5,12.3,·,14.5,0.1,·,·
CO[C@H]1CN(C)C(=O)c2cc(NS(=O)(=O)c3ccc(C)cc3)ccc2OC[C@@H](C)N(C(=O)NC(C)C)C[C@@H]1C,·,·,1.2*,·,·,-0.021,i
COC(=O)CNC(c1ccccc1)c1cc(Cl)ccc1NC(=O)c1cccc(Cl)c1 (stereo unspecified),6.6,-8.3,0.4,-5.4,-0.4,·,·
O=C(C[C@@H]1C[C@H]2c3cc(NC(=O)C4CCC4)ccc3O[C@H]2[C@@H](CO)O1)NCc1ccccn1,·,·,-0.2,·,·,·,·
CC(=O)N1CC[n+]2c(-c3ccc(Cl)cc3)csc21,23.0,8.1,0.2,-10.3,-0.1,·,·
Cc1ccc(C)c(N2CCN(C(=O)C34CC5CC(C3)CC(n3nnc(C)n3)(C5)C4)CC2)c1,-2.7,-3.2,16.3*,5.7,0.1,0.038,i
N#C/C(=C\c1ccc(-c2nc3ccccc3s2)o1)C(N)=O,-4.3,8.3,-0.2,-11.3,0.1,·,·
COc1ccc(N=C2CCS(=O)(=O)c3sccc32)cc1,0.1,10.7,0.5,11.3,0.0,·,·
CC(C)NC(=O)Nc1ccc2c(c1)C(=O)N([C@H](C)CO)C[C@H](C)[C@H](CN(C)C(=O)Nc1cccc3ccccc13)O2,·,·,18.6*,·,·,0.147[42 µM],i
COc1cc(CNc2ncn[nH]2)ccc1OCC(=O)NC(C)(C)C,0.9,-0.4,-0.1,-8.4,0.3,·,·
CN1CCC(=NNC(=O)C(=O)Nc2ccc(F)cc2)CC1,0.6,8.6,0.0,-3.3,0.2,·,·
SMILES,Rtt109 Vps75,ARFGAP1 inh,FGF22 binding-1,ASAP1 GAP inh,Efflux pump inh,FGF22 binding-2,SYPRO no-protein
C/C=C/c1ccc2c(c1)O[C@@H](CN(C)C(=O)Nc1cccc(F)c1)[C@@H](C)CN([C@@H](C)CO)S2(=O)=O,·,·,1.5*,·,·,-0.824[42 µM],i
COc1ccccc1C(CNC(=O)C1CC(=O)N(Cc2ccccc2)C1)N1CCCC1 (stereo unspecified),2.4,-3.1,0.0,5.7,0.1,·,·
CC(C)NC(=O)Nc1ccc2c(c1)C(=O)N([C@H](C)CO)C[C@H](C)[C@H](CN(C)C(=O)NC(C)C)O2,·,·,0.2,·,·,·,·
OCCC1CN(Cc2cnn(-c3ccc(F)cc3)c2)CCN1Cc1ccsc1 (stereo unspecified),0.8,7.5,0.1,-0.8,-0.1,·,·
COc1cccc(-c2ccc3c(c2)O[C@H](CN(C)Cc2cccnc2)[C@@H](C)CN([C@@H](C)CO)S3(=O)=O)c1,·,·,-0.3,·,·,·,·
COc1ccc(NC(=O)N[C@H]2CC[C@@H](CCn3cc(-c4ccc(OC)cc4)nn3)O[C@@H]2CO)cc1,·,·,1.3*,·,·,0.106[42 µM],i
CN1c2ccccc2C(C)(C)[C@]12C=Cc1cc(O)ccc1O2,3.9,2.0,·,10.2,0.1,·,·
CN(C(=O)Nc1ccc(Cl)cc1)c1c2c(nn1C)CCCC2,1.1,-1.6,·,-3.6,0.0,·,·
O=[N+]([O-])c1ccc(/C=N/Nc2nc(NCc3ccccc3)nc(N3CCOCC3)n2)cc1,1.0,-1.4,42.4,18.4,-0.1,·,·
S=C(NCCc1c[nH]c2ccccc12)NC1CC1,-4.9,3.2,0.1,11.6,-0.1,·,·
O=C(C[C@@H]1C[C@H]2c3cc(NC(=O)c4ccc5c(c4)OCO5)ccc3O[C@H]2[C@H](CO)O1)NCC1CC1,·,·,0.2,·,·,·,·
CCOC(=O)N1CCc2c(sc(NC(=O)C3COc4ccccc4O3)c2C(N)=O)C1 (stereo unspecified),-6.6,2.5,28.7*,2.0,-0.3,-0.114,i
COc1ccc(NC(=O)CCCN2C(=O)CN(C)C2=O)c(OC)c1,-2.2,6.0,15.3*,-1.9,-0.1,·,i
O=C(COc1ccccc1)NCC(=O)NC1CCCCC1,7.7,15.6,1.9*,3.1,-0.1,0.062,i
O=C(Cc1c[nH]c2ccccc12)N1CCN(S(=O)(=O)c2cccc(Cl)c2Cl)CC1,-1.1,-1.3,2.9*,-15.5,0.0,-0.222,i
CC(C)C#Cc1ccc([C@@H]2[C@H](CO)N3C(=O)CN(C(=O)C4CCCCC4)C[C@@H]23)cc1,·,·,1.2*,·,·,0.341,i
Cc1ccc(C(=O)Nc2cccc(C(=O)O)c2)cc1S(=O)(=O)N1CCOCC1,0.5,15.7,0.2,13.2,-0.1,·,·
O=C(Nc1ccc2c(c1)[C@@H]1C[C@H](CC(=O)N3CCCCC3)O[C@@H](CO)[C@@H]1O2)NC1CCCC1,·,·,20.3*,·,·,0.177,i
